Experimental findings from ChEMBL document CHEMBL1148329, “Synthesis and structure-activity studies on N-[5-(1H-imidazol-4-yl)-5,6,7,8-tetrahydro-1-naphthalenyl]methanesulfonamide, an imidazole-containing alpha(1A)-adrenoceptor agonist” (J Med Chem, 2004) are described below.

The subject of assay [1] is Canis familiaris. The experiment in a line: Uroselectivity was determined by measuring effective dose required for 5 mmHg increase of intraurethral pressure (IUP) in vivo in dog. In kind it is functional, Canis lupus familiaris. The essentials: (§1)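 Dog model recording intraurethral pressure (IUP) and mean arterial pressure (MAP) simultaneously. Increasing iv doses given, maximal effect of each dose taken. Doses giving a 5 mmHg rise in IUP (ED Δ5) or 20 mmHg rise in MAP (ED Δ20) were calculated, in nmol/kg ± SEM, n ≥ 4 (2 or 3 where footnoted).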

Assay [2] deals with Canis familiaris. The experiment in a line: Uroselectivity was determined by measuring effective dose required for 20 mmHg increase of mean arterial pressure (MAP) in vivo in dog. The format is functional, Canis lupus familiaris, Artery. In outline:
as §1

Assay [3] concerns the target T1, Alpha-1A adrenergic receptor (Oryctolagus cuniculus) (UniProt O02824).
T1 sequence (whole entry): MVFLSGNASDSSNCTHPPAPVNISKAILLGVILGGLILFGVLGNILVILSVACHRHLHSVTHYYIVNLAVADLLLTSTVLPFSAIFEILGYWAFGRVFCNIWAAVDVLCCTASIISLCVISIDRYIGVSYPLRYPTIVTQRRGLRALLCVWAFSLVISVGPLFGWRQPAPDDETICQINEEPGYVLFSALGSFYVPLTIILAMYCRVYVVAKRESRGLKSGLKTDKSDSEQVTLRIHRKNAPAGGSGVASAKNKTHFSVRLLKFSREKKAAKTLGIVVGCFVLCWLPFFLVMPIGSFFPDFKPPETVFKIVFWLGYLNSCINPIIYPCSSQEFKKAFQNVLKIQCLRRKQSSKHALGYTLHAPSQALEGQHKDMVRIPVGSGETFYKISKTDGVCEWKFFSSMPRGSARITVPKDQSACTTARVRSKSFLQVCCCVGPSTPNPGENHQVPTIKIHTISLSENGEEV
Put plainly: Efficacy relative to phenylephrine (PE) to constrict tissue containing the alpha-1A adrenergic receptor in rabbit urethra. In kind it is functional, tissue-based. The essentials:
(§2)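 α1-agonist dose–response curves in isolated tissue: rabbit urethra (α1A), rat spleen (α1B), rat aorta (α1D). Agonist potency and efficacy read from the concentration–response curves.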

In assay [4] the target is T2, Alpha-2A adrenergic receptor (Rattus norvegicus) (UniProt P22909).
T2 sequence (whole entry): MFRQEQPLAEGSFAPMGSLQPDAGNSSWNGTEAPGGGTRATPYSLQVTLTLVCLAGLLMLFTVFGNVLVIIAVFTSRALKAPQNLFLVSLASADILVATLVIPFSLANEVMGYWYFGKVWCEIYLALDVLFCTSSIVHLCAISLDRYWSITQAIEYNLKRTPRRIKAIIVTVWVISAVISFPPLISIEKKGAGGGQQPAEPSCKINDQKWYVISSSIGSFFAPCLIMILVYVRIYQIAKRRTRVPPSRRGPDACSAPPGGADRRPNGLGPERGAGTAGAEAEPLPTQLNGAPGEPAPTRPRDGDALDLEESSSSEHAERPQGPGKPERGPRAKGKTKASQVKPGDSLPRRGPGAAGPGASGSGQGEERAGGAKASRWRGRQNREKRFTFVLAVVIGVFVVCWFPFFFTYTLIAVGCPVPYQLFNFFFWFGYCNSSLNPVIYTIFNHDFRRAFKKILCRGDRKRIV
Put plainly: Efficacy relative to clonidine to constrict tissue containing the alpha-2A adrenergic receptor in rat prostatic vas deferens.

Assay [5] concerns the target T3, Alpha-1B adrenergic receptor (Mesocricetus auratus, UniProt P18841).
T3 sequence (P18841 whole entry): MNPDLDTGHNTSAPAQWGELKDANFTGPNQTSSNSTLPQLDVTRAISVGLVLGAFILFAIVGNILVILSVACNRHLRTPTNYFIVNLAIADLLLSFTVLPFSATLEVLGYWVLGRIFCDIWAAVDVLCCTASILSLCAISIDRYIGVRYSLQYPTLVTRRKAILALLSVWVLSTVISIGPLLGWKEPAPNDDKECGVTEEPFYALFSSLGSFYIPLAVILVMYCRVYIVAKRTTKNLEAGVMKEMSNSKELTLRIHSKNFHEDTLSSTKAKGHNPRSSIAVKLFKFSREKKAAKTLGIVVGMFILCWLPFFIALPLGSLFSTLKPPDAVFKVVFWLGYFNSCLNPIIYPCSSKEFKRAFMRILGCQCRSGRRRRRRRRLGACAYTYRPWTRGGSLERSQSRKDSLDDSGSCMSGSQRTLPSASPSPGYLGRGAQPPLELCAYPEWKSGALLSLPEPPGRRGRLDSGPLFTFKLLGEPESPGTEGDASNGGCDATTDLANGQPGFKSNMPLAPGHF
The experiment in a line: In vitro binding affinity towards alpha-1B adrenergic receptor of hamster clone in radioligand binding assay. The format is single protein. In outline: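 Radioligand binding at α1 subtypes: α1A from rat submaxillary gland, α1B hamster clone, α1D rat clone. Run essentially per an earlier method.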

The target in assay [6] is Alpha adrenergic receptor 1A and 1D (Rattus norvegicus) (UniProt P23944+P43140). The experiment in a line: Selectivity is ratio of pKi (binding affinity) of Alpha-1D to that of alpha1A. The format is protein assay.
Assay [7] can be described thus: Selectivity is ratio of efficacy of alpha-2A to that of alpha1A adrenoceptor. The format is functional.
Assay [8] addresses T2, Alpha-2A adrenergic receptor (Rattus norvegicus). The experiment in a line: Functional agonism to constrict tissue containing alpha-2A adrenergic receptor in rat prostatic vas deferens. The format is tissue-based.
For assay [9], the target named is T4, Alpha-1D adrenergic receptor (Rattus norvegicus) (UniProt P23944).
T4 sequence (whole entry): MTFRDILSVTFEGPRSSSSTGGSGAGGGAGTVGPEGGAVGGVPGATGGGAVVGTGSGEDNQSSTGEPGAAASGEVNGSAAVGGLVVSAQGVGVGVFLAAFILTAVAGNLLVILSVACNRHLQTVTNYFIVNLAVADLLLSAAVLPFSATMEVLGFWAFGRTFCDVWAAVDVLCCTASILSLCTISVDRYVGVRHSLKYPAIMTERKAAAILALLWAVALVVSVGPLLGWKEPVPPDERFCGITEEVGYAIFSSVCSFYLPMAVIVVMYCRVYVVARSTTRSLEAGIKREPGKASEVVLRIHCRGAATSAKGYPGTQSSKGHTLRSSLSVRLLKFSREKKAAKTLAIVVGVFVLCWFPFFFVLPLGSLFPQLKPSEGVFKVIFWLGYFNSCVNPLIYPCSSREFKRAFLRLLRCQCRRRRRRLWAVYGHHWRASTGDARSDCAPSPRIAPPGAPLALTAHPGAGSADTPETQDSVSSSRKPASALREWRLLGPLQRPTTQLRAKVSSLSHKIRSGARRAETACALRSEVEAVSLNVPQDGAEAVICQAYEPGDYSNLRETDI
The experiment in a line: Efficacy relative to phenylephrine (PE) constrict tissue containing the alpha-1D adrenergic receptor in rat aorta. The format is functional, tissue-based. The essentials:
as §2

Turning to `O=S(=O)(CC(F)(F)F)Nc1cccc2c1CCCC2c1c[nH]cn1` (single isomer, unassigned; (+)), the ED delta5 with Canis familiaris [1] is 156 nM/kg. Moreover, the “ED delta20” value in the assay with Canis familiaris [2] stood at 450 nM/kg. Further, the Efficacy in assay [3] amounted to 52%; in [4] it was 100%. Besides, the Ki (commonly a measure of affinity in units of concentration, obtained from inhibition or displacement) in [5] was over 10 µM. Further, the results for the Selectivity in assay [6] and in assay [7] were over 80 and 0.14, respectively. The compound also came in with a pD2 in [8] of 6.59.

In the case of `CN(c1cccc2c1CCCC2c1c[nH]cn1)S(C)(=O)=O` (centres undefined), the “ED delta20” value in the assay with Canis familiaris [2] came to 225.3 nM/kg. The Efficacy is 79% in assay [3] and 100% in [4]. In addition, in [5], the Ki was over 10 µM. The Selectivity amounted to 3 in assay [6] and 0.12 in [7]. This compound registered a pD2 in assay [8] of 7.08.

Consider `COc1ccc(OC)c(C(O)CN)c1` (centres undefined) [DESGLYMIDODRINE], for which the figures for the Efficacy in [9], in assay [3] and in assay [4] were 68%, 133% and 20%, respectively. Also, in the assay on Canis familiaris [1], the “ED delta5” value worked out at 205 nM/kg. For the same compound, the “ED delta20” value in the assay on Canis familiaris [2] was found to be 250 nM/kg. Moreover, the Selectivity in [6] was determined as 0.8; in [7], 0.001. The same compound yielded a pD2 in assay [8] of 8.23.

For `CC(N)C(O)c1ccccc1` (centres undefined) [PHENYLPROPANOLAMINE], the Efficacy in assay [9] was found to be 91%; in assay [3], 68%; in assay [4], 85%. Moreover, the “ED delta5” value in the assay on Canis familiaris [1] is 1100 nM/kg. Moreover, the “ED delta20” value in the assay on Canis familiaris [2] is 330 nM/kg. Besides, the Ki in assay [5] was 9.55 µM. The results for the Selectivity in assay [6] and in [7] were 1 and 0.03, respectively.

`O=C(Nc1cccc2c1CCCC2c1c[nH]cn1)C(F)(F)F` (centres undefined): the “ED delta5” value with Canis familiaris [1] came out at 188 nM/kg. In addition, the “ED delta20” value in the assay with Canis familiaris [2] worked out at 216 nM/kg. Moreover, the Efficacy came out at 118% in assay [3] and 100% in assay [4]. This compound also had an inhibition constant (Ki) in assay [5] of over 10 µM. Moreover, the Selectivity was determined as 20 in [6] and 0.1 in [7]. This compound also displayed a pD2 in assay [8] of 7.14.
